Assay results published in article PMC4847003 (International Journal for Parasitology: Drugs and Drug …, 2015).
Structures can show the parent of a compound that is named as a salt. Where two headings read alike, the source gives them in different places.

Tests used:
3T3 host cells = assay: Host cell number in the same well of the amastigote image-based assay; parameters: species or system mouse; settings: for SI (3T3): 3T3 IC50 or highest dose tested / amastigote IC50
[1] = as above; parameters: species or system mouse; settings: mouse, 3T3 host cells infected with T. cruzi
HEK293 cells = assay: HEK293 viability assay; type: cell-based, human; settings: for IC50: read-out: IC50 HEK293 (μM ± SD); for Selectivity (SI) of T. cruzi amastigotes to HEK293 cells: based on solid samples
3T3 cells = assay: Activity against sub-confluent 3T3 cells; type: cell-based, mouse; settings: at 73 μM, seeding density of 1000 cells per well
Summary of the method: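 3T3 cells seeded at 1000 to 62 cells/well in collagen-coated 384-well plates and grown 48 h. Wells were washed twice and refilled with growth medium. A test-compound dose series was added in duplicate per density, with 30 μM puromycin (positive) and 0.37% DMSO (negative) controls. After a further 48 h, 70 μM final resazurin was added. […] Averaged over duplicate experiments.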

T. cruzi amastigotes = assay: Residual amastigotes following compound treatment, 48 and 72 h image-based assay; type: cell-based, Trypanosoma cruzi Tulahuen strain; settings: for Emax at 18 µM / IC50: Trypanosoma cruzi; for Emax at 18 µM: read-out: % of infections removed at Emax concentration; for IC50: read-out: IC50 value against T. cruzi amastigotes
Summary of the method: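 3T3 fibroblasts seeded at 1 × 10³ cells/well in collagen-coated 384-well plates, then infected with T. cruzi trypomastigotes. Free parasites were washed off with PBS after 24 h. Test compound was given as a dose series, pre-diluted 1:21 in water, for 48 or 72 h. Cells were fixed in 4% paraformaldehyde and stained with Hoechst in 0.1% Triton X-100. Residual intracellular spots at the Emax concentration were scored, including by eye.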

[2] = tested on: Trypanosoma cruzi amastigotes; assay: Image-based T. cruzi amastigote assay in 3T3 fibroblasts, 48 h compound exposure; type: cell-based, Trypanosoma cruzi Tulahuen strain; settings: Fibroblast
T. cruzi trypomastigotes = assay: Trypomastigote viability assay; type: cell-based, Trypanosoma cruzi Tulahuen strain; settings: for activity against the trypomastigote: Malaria Box retest; for IC50: read-out: IC50 T. cruzi Trypomastigote (μM ± SD)
Y strain infection = settings: ref Moraes et al., 2014, cited from earlier work
[3] = tested on: Tulahuen strain parasites in U2OS cells; settings: 96 h treatment, high concentrations; ref Moraes et al., 2014; cited from earlier work
[4] = read-out: T. cruzi amastigote IC50 (μM ± SD), Malaria Box sample stored in 100% DMSO, two independent experiments
[5] = solid sample, 48 h, 2 independent experiments
[6] = read-out: 3T3 % activity highest dose, at 9.2 μM, DMSO sample
[7] = Trypanosoma cruzi, read-out: T. cruzi Trypomastigote % activity at highest dose
[8] = read-out: IC50 value against T. cruzi amastigotes, Malaria Box primary screening

## CC[C@@]1(O)C(=O)OCc2c1cc1n(c2=O)Cc2cc3ccccc3nc2-1 [Camptothecin, camptothecin]
3T3 host cells; library DMSO stock
  SI (3T3): >49.41
3T3 host cells; solid sample
  SI (3T3): >55.56
[1]
  cytotoxicity at 48 h, 5 µM: 38%
  cytotoxicity at 48 h, 16.8 µM: 44%

## Cc1cc(C2CCCCC2)n(O)c(=O)c1 [Ciclopirox Olamine, ciclopirox olamine]
HEK293 cells; Homo sapiens, HEK293, 48 h
  IC50: 1.4 ± 1.07 µM
HEK293 cells; Table 2 footnote a, solid sample
  Selectivity index (SI) to HEK293 cells: 0.36
3T3 host cells; library DMSO stock
  SI (3T3): >3.54
3T3 host cells; solid sample
  SI (3T3): > 35.0
3T3 host cells; Mus musculus, read-out: Host % activity at highest dose
  activity at 19 µM: 53%
[1]
  cytotoxicity at 48 h, 136.5 µM: 42%
3T3 cells
  activity against 3T3 cells: 38%

## Clc1ccccc1C(c1ccccc1)(c1ccccc1)n1ccnc1 [Clotrimrazole HCl, clotrimazole, reference compound]
T. cruzi amastigotes; 48 h incubation, 0.92 µM in Figure S3
  residual amastigotes at the Emax concentration: amastigotes that appeared to remain

## CCOc1cccc2sc(N(Cc3cccnc3)C(=O)C3CCCCC3)nc12 [MMV001230]
HEK293 cells
  Selectivity (SI) of T. cruzi amastigotes to HEK293 cells: > 94.52
3T3 host cells; based on solid samples
  SI (3T3): > 87.26

## COc1ccc2sc(N(Cc3cccnc3)C(=O)c3ccc(C#N)cc3)nc2c1 [MMV001239, 4-cyano-N-(5-methoxy-1,3-benzothiazol-2-yl)-N-(pyridin-3-ylmethyl)benzamide]
T. cruzi amastigotes; 18 μM, 48 h incubation
  % of infections removed at Emax concentration: Ninety
T. cruzi amastigotes; 48 h
  Emax at 18 µM: 90%
HEK293 cells
  activity / cytotoxicity against HEK293 cells: no cytotoxicity detected
  Selectivity (SI) of T. cruzi amastigotes to HEK293 cells: > 22.37
3T3 host cells
  cytotoxicity against 3T3 cells: no cytotoxicity detected
3T3 host cells; based on solid samples
  SI (3T3): > 20.65
[2]; [4]
  IC50: 0.86 ± 0.006 µM

## COc1ccc(C)c2sc(N(Cc3cccnc3)C(=O)c3ccc(C#N)cc3)nc12 [MMV001241]
HEK293 cells; at 79.4 μM, solid sample
  HEK293 % activity at highest dose: 44% at 79.4 μM
HEK293 cells
  Selectivity (SI) of T. cruzi amastigotes to HEK293 cells: > 34.22
3T3 host cells; based on solid samples
  SI (3T3): > 31.59

## O=C(Nc1nc(-c2ccccn2)cs1)c1ccccc1Br [MMV665909]
T. cruzi trypomastigotes
  activity against the trypomastigote: active against the trypomastigote life cycle form
T. cruzi trypomastigotes; Malaria Box DMSO sample
  IC50: 1.08 ± 0.01 µM
T. cruzi trypomastigotes; Malaria Box solid sample
  IC50: 1.05 ± 0.13 µM
HEK293 cells; [5]
  IC50: 1.97 ± 0.65 µM
3T3 host cells; [6]
  cytotoxicity: 35%
3T3 host cells; read-out: 3T3 % activity highest dose, at 73.3 μM, solid sample
  cytotoxicity: 44%

## COc1ccccc1N1CCN(C(CNS(=O)(=O)c2ccc(Cl)cc2)c2cccnc2)CC1 (stereo not drawn) [MMV665914, 4-chloro-N-(2-(4-(2-methoxyphenyl)piperazin-1-yl)-2-(pyridin-3yl)ethyl) benzene sulfonamide]
T. cruzi amastigotes; 18 μM, 48 h incubation
  % of infections removed at Emax concentration: 97%
T. cruzi amastigotes; 18 μM, 72 h incubation
  % of parasites removed at Emax concentration: 99%
HEK293 cells
  Selectivity (SI) of T. cruzi amastigotes to HEK293 cells: > 45.90
3T3 host cells; based on solid samples
  SI (3T3): > 42.37
3T3 host cells; [6]
  cytotoxicity: 25%

## Cc1[nH]c2ccccc2c(=O)c1CC=C(Cl)Cl [MMV665994, 3-(3,3-Dichloro-2-propen-1-yl)-2-methyl-4(1H)-quinolinone]
T. cruzi trypomastigotes; [7]
  inhibition at 87 µM: 52%
T. cruzi amastigotes; 48 h
  Emax at 18 µM: 97%
HEK293 cells
  Selectivity (SI) of T. cruzi amastigotes to HEK293 cells: > 64.55
3T3 host cells; based on solid samples
  SI (3T3): > 59.59
[2]; [4]
  IC50: 0.66 ± 0.7 µM

## O=C(NC(c1ccccc1)c1ccc2cccnc2c1O)c1ccccc1 (stereo not drawn) [MMV666080]
T. cruzi trypomastigotes
  activity against the trypomastigote: active against the trypomastigote life cycle form
T. cruzi trypomastigotes; Malaria Box DMSO sample
  IC50: 0.9 ± 0.06 µM
T. cruzi trypomastigotes; Malaria Box solid sample
  IC50: 0.52 ± 0.04 µM
HEK293 cells
  activity / cytotoxicity against HEK293 cells: active against HEK293 cells
HEK293 cells; [5]
  IC50: 2.88 ± 0.9 µM
3T3 host cells; based on solid samples
  SI (3T3): > 25.77
3T3 host cells; [6]
  cytotoxicity: 40%
3T3 host cells; read-out: 3T3 % activity highest dose, at 36.6 μM, solid sample
  cytotoxicity: 34%

## CC1CS(=O)(=O)CCN1/N=C/c1ccc([N+](=O)[O-])o1 (stereo not drawn) [Nifurtimox, nifurtimox]
HEK293 cells
  Selectivity (SI) of T. cruzi amastigotes to HEK293 cells: > 251.1
3T3 host cells; based on solid samples
  SI (3T3): > 231.8
3T3 host cells; solid sample
  SI (3T3): >157.41
3T3 host cells; Malaria Box primary screening
  activity against host cells: no corresponding activity against host cells
[1]
  cytotoxicity at 48 h, 153.1 µM: 32%
[2]; [8]
  IC50: 0.764 µM
[2]; [4]
  IC50: 0.59 ± 0.1 µM

## COc1ccc(C[C@H](N)C(=O)N[C@H]2[C@@H](O)[C@H](n3cnc4c(N(C)C)ncnc43)O[C@@H]2CO)cc1 [Puromycin, puromycin]
HEK293 cells; Homo sapiens, HEK293, 48 h
  IC50: 0.28 ± 0.04 µM
HEK293 cells
  Selectivity (SI) of T. cruzi amastigotes to HEK293 cells: 0.12
3T3 host cells; based on solid samples
  SI (3T3): 1.48
3T3 host cells; library DMSO stock
  SI (3T3): 0.97
3T3 host cells; solid sample
  SI (3T3): 1.75
3T3 host cells; Mus musculus, read-out: Host IC50 ± stdev, 3T3, run of library DMSO retest
  IC50: 3.04 ± 0.52 µM
3T3 host cells; Mus musculus, read-out: Host IC50 ± stdev, 3T3, run of solid sample retest
  IC50: 2.76 ± 0.69 µM
[2]; [8]
  IC50: 2.35 µM
[2]; [4]
  IC50: 2.54 ± 0.13 µM

## CN(C)c1ccc(Nc2c3ccccc3nc3ccccc23)cc1 [STL088556, N′-(acridin-9-yl)-N,N-dimethylbenzene-1,4-diamine]
T. cruzi trypomastigotes; [7]
  inhibition at 10.9 µM: 65%
HEK293 cells; Homo sapiens, HEK293, read-out: HEK293 % activity at highest dose
  activity at 79.4 µM: 115%
[1]
  cytotoxicity at 48 h, 9.2 µM: 30%
  cytotoxicity at 48 h, 73.3 µM: 62%
[2]; read-out: T. cruzi amastigote % activity
  activity at 73 µM: 62%
[2]; [4]
  IC50: 2.37 ± 1.51 µM

## COc1c(C)c2c(c(O)c1C/C=C(\C)CCC(=O)[O-])C(=O)OC2.[Na+] [Sodium Mycophenolate, sodium mycophenolate]
3T3 host cells; library DMSO stock
  SI (3T3): >19.11
3T3 host cells; read-out: Host % activity at highest dose, 3T3, at 17.2 μM, library DMSO stock
  cytotoxicity: 30%

## CC[C@@H]([C@H](C)O)n1ncn(-c2ccc(N3CCN(c4ccc(OC[C@@H]5CO[C@@](Cn6cncn6)(c6ccc(F)cc6F)C5)cc4)CC3)cc2)c1=O [posaconazole, reference compound]
Y strain infection; 72 h exposure
  reduction of Y strain infection: 84%
Y strain infection; exposure to 80 nM for 48 h
  reduction of Y strain infection: approximately 60%
T. cruzi amastigotes; Emax of 50 nM, 48 and 72 h (Figure S5)
  residual amastigotes at the Emax concentration: presence of a small number of amastigotes could be seen
T. cruzi amastigotes; 48 h
  IC50: 0.006 ± 0.0006 µM
T. cruzi amastigotes; 72 h
  IC50: 0.0049 ± 0.0036 µM
[3]
  parasites reduced by: 93%
